# FLuc act counter – firefly luciferase counter-screen for stimulation assays; activation factor at 10 µM; ATPlite luciferase biochemical, luminescence, 10 min; 0 = ATP-free wells, 1 = DMSO control; P08659; 200,000 tested, under 10 active;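 active = luciferase activation factor, scaled between plate controls, of at least 2 with compound at 10 µM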
# Target sequence (P08659 whole entry, looked up): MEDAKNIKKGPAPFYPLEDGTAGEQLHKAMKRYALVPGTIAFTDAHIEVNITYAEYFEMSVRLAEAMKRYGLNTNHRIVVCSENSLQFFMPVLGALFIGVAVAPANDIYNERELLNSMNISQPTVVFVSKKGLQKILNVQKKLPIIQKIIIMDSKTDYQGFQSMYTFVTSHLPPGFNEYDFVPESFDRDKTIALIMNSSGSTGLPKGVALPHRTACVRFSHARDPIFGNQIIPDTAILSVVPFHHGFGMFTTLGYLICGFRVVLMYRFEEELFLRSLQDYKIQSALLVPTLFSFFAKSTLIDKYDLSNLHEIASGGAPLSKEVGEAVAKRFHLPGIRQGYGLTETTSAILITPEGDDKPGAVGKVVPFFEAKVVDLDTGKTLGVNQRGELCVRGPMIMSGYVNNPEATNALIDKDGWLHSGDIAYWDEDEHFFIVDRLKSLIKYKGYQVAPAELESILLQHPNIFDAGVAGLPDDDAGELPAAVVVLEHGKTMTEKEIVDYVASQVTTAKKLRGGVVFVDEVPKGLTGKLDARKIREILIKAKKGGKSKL
#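 Assay system: Luciferase/luciferin detection reagent, cell-free biochemical luciferase assay / Read-out: luciferase activation / Benchmarks: No-ATP low control, compound-free enzyme-plus-ATP high control / Medium: PBS buffer for ATP / Detection: luminescence measurement of luciferase light output / Schedule: 10 min at ambient temperature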
# STAT3 act-1 – activators of IL-6 induced STAT3 signaling; AID 871; U3A cells, IL-6 STAT3-luciferase reporter, luminescence; 100% = signal with IL-6 EC80 alone; actives 0.91% (n = 190,000); activation (% of control), % at 5.6 µM;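 active = activation above the screen-wide mean of compound activation plus 3 SD, cut at about 130% in these data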;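 also: 0% = background luminescence of wells with medium and substrate only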
#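 system = STAT3-luciferase reporter U3A cells | reagent = IL-6 stimulus at 33 ng/mL final | timing = 1 h compound pre-exposure, 6 h IL-6 stimulation, 37 °C | measured by = luminescence | evaluation = % activation versus median of IL-6-stimulated wells | control set = IL-6-only wells as 100% reference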
# STAT1 act-1 – activators of IFN-gamma induced STAT1 signaling; NIH 3T3 STAT1-luciferase reporter, luminescence; 100% = IFN-gamma alone, no compound; activation (% of control), % at 5.5 µM; actives 2.6% (n = 200,000); AID 932;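 active = activation above the screen-wide mean activation plus 3 SD, cut at about 130% in these data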;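 also: raw ratio to IFN-gamma control signal so 100% means no change and 0% no light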
# STAT3 inh – inhibitors of IL-6 induced STAT3 signaling; U3A cells, IL-6 STAT3-luciferase reporter, luminescence; host cell line lacks STAT1; inhibition, % at 5.5 µM; actives 0.89% (n = 190,000);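 active = inhibition above the mean inhibition across all screened compounds plus 3 SD, cut at about 44% in these data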;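 also: 0% = DMSO only wells and 100% = 100 µM nifuroxazide control wells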
# FLuc inh counter – Photinus pyralis luciferase inhibition counter-screen; inhibition, % at 10 µM; actives 1.5% (n = 200,000); ATPLite firefly luciferase biochemical luminescence, 10 min; P08659;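 active = inhibition above about 50% when tested at 10 µM, limit read from the data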
# STAT1 blocker – reduces IFN-gamma driven STAT1 reporter signal. inhibition, % at 5.5 µM. NIH 3T3 STAT1-luciferase reporter, luminescence. actives 0.35% (n = 200,000). AID 920;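 active = inhibition above a set limit, the mean inhibition across all tested compounds plus 3 SD, cut at about 34% in these data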;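 also: 0% = IFN-gamma with DMSO and 100% = IFN-gamma with 300 µM nifuroxazide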
# STAT3 act-2 – confirmation of STAT3 signaling activators; shares compounds with STAT3 act-1; U3A STAT3-luciferase reporter, IL-6 potentiation, luminescence; U3A cells lack STAT1; 100 means same as IL-6 alone; potentiation (% of control), % at 5.7 µM; actives 64% (n = 1,200);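 active = percent activation of the STAT3 luciferase reporter above a set limit taken from the earlier primary screen, cut at about 130% in these data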;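 also: 0% = background signal of medium plus substrate and 100% = median of IL-6 with DMSO wells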
# NFkB act STAT3ct – activates NF-kappaB, counter-screen to STAT3 activators. shares compounds with STAT3 act-1. human cells, NF-kappaB reporter activation. activation (% of control), % at 5.7 µM. actives 11% (n = 1,200); in the data active = activation above about 120%;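 also: reporter induced by TNF-alpha stimulation; 100% = median of stimulated DMSO wells and 0% = no signal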
# STAT1 act-2 – STAT1 activation in STAT3 activator counter-screen. activation (% of control), % at 5.7 µM. actives 13% (n = 1,200). NIH 3T3 STAT1-luciferase reporter, IFN-gamma, luminescence. shares compounds with STAT3 act-1;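 active = activation above the solvent-only control well mean plus 3 SD, set per screening run, cut at about 120% in these data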;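 also: 100% = IFN-gamma with DMSO median signal so 100% means no change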
# Active calls of the source: *; · = no result shown. Sampled rows, rich in hits. Any-hit rate of the full collection: about 4.9%.
SMILES,FLuc act counter,STAT3 act-1,STAT1 act-1,STAT3 inh,FLuc inh counter,STAT1 blocker,STAT3 act-2,NFkB act STAT3ct,STAT1 act-2
C#CCOc1ccc(C2C3=C(COC3=O)Nc3cc4c(cc32)OCO4)cc1OC (stereo not given),1,142.6*,109.5,-42.7,-3.1,-12.5,116.1,159.0*,115.3
O=C(O)c1ccccc1C(=O)NNc1ccc(Cl)cc1Cl,1,98.4,95.5,6.3,-0.4,3.6,·,·,·
Cc1cc(-c2nn3c(-c4ccccc4)nnc3s2)c2ccccc2n1,1,156.2*,72.8,-65.8,-3.2,31.4,139.1*,98.6,81.3
Cc1ccc(-c2[nH]c3ccccc3c2C(C[N+](=O)[O-])c2ccco2)cc1 (stereo not given),1,151.9*,82.1,-55.5,-3.5,19.3,134.0*,97.1,77.6
Cc1[nH]n(-c2ccccc2)c(=O)c1N=Nc1ccccc1O,1,167.6*,102.4,-76.6,3.2,-4.5,171.0*,108.7,123.4*
Cc1ccc(OCC(=O)Nc2cccc3nsnc23)c(C)c1,1,144.8*,95.3,-52.7,-1.3,5.1,130.7,104.8,94.3
Nc1cccc(-c2cc3ccccc3oc2=O)c1,0.8,81.1,112.2,26.6,17.8,-13.5,·,·,·
CC(=O)Nc1cc2c(cc1C(=O)c1ccc(C)cc1)OCCO2,1.1,112.2,110.0,-11.4,-6.1,-6.5,·,·,·
COc1cc(NC(=O)COc2ccc(Cl)cc2)ccc1-c1cc2ccccc2oc1=O,1,107.8,107.2,-12.1,-3.5,-8.1,·,·,·
COC(=O)c1cc(C(=O)c2ccc(Cl)cc2)n2c(=O)/c(=C\N(C)C)sc12,1,96.4,98.7,10.8,-2.6,-0.1,·,·,·
COc1ccc(Nc2nc3ccccc3c(=O)s2)c(OC)c1,1.1,86.9,98.9,17.1,-10.8,1.2,·,·,·
O=C(OCc1nc2ccccc2s1)c1cccc(N2C(=O)CCC2=O)c1,1,116.3,100.4,-14.4,1.7,-3.4,·,·,·
O=C(c1ccccc1)N1CCN2C(=O)c3ccccc3C12c1ccc(Cl)cc1 (stereo not given),1,417.8*,75.8,-375.8,-4.8,26.9,282.6*,112.0,75.0
Cc1ccc(O)c(NC(=S)NC(=O)/C=C/c2ccco2)c1,1,107.7,98.9,-5.3,-1.9,-0.7,·,·,·
CCN(CC)CCNC(=O)c1cc2c(-c3ccc(Cl)cc3)nn(C)c2s1,1,176.9*,92.8,-80.2,-2.4,7.9,164.5*,105.8,96.7
O=C(NCCc1cn2ccccc2n1)c1cc(COc2ccc3ncccc3c2)on1,1,67.3,78.1,41.3,2.4,22.8,·,·,·
Cn1nnnc1SCc1nc2ccccc2s1,1.1,139.2*,111.2,-43.3,-5.5,-12.2,139.4*,114.9,124.3*
CC(=O)c1c(C)n(-c2ccccc2)c2ccc(OCC(N)=O)cc12,1.1,105.6,101.5,-3.0,-5.5,-3.8,·,·,·
C/C(=N\Nc1nc(-c2cc(C)ccc2C)cs1)c1cc2c(ccc3ccccc32)oc1=O,1,146.4*,98.7,-46.7,-3.9,1.5,106.5,100.2,94.8
Cc1cc(/C=N/n2cnnc2)c(O)c([N+](=O)[O-])c1,1,138.5*,100.3,-42.6,1.8,-0.3,149.3*,98.5,95.2
COc1ccc(C(=O)Nc2ccncc2)cc1OC,1,109.6,106.7,-4.6,-3.4,-6.6,·,·,·
COc1ccc(CCNC(=O)c2cn3ccc(C)cc3n2)cc1OC,1.1,95.4,100.2,10.3,-6.6,1.5,·,·,·
CN(C)CCCNC(=O)c1cc(C(=O)c2ccc(F)cc2)c[nH]1,1.1,109.2,102.7,-3.7,-6.6,-4.3,·,·,·
O=C(CSc1nc2ccccc2[nH]1)N=Nc1c(O)[nH]c2ccccc12,0.9,144.6*,101.4,-50.7,6.3,-1.6,141.8*,107.6,105.4
COc1cccc(CN(C)C(=O)c2cc(COc3c(F)cccc3F)on2)c1,1,86.1,97.3,20.1,-3.3,1.4,·,·,·
SMILES,FLuc act counter,STAT3 act-1,STAT1 act-1,STAT3 inh,FLuc inh counter,STAT1 blocker,STAT3 act-2,NFkB act STAT3ct,STAT1 act-2
Cc1cc(NC(=O)CN2CC(C)OC(C)C2)n(-c2nc3ccccc3s2)n1 (stereo not given),1,149.7*,101.6,-58.8,1.0,-1.8,133.4*,101.9,102.2
CCOC(=O)CN1C=C(c2ccc3ccccc3n2)C(C[N+](=O)[O-])c2ccccc21 (stereo not given),1.1,156.8*,99.7,-58.6,-11.0,0.3,135.9*,107.7,104.4
COc1ccccc1NC(=O)COn1nnc2ccc(S(=O)(=O)N3CCOCC3)cc21,1,106.2,100.9,4.0,-4.4,-2.8,·,·,·
N#Cc1c(C(F)(F)F)cc(C2CC2)nc1N1CCCC1,0.9,147.6*,90.5,-59.0,5.5,10.7,121.9,101.3,98.1
CCCNC(=O)Cn1c2ccccc2c2nc(=O)cc(C)n21,1,169.9*,95.5,-71.0,2.6,5.0,158.3*,101.5,94.0
N/C(=N\OC(=O)CC1CCCCC1)c1ccncc1,0.8,106.0,105.2,-2.3,24.6,-7.3,·,·,·
Cc1nnc(NC(=O)c2ccco2)s1,1,105.7,103.1,-1.6,-2.3,-3.5,·,·,·
O=C1OCC2=C1C(c1ccc(F)cc1)c1cc3c(cc1N2)OCCO3 (stereo not given),1,138.3*,98.6,-38.5,-0.3,1.4,96.5,104.9,101.3
CCN(CC)C(=O)C(=O)N/N=C/c1ccc(C(=O)O)cc1,1,105.3,100.3,-4.0,1.6,-0.4,·,·,·
CCOC(=O)c1ccccc1NC(=O)Cn1c(-c2nonc2N)nc2ccccc21,1.1,136.4*,97.5,-35.6,-6.6,1.5,104.7,129.3*,111.1
Cc1ccccc1N=Nc1c(C)[nH]n(-c2ccccc2)c1=O,1,107.7,113.0,-4.3,-3.4,-15.8,·,·,·
CN(C)c1ccc(/C=N/NC(=O)CCCO)cc1,0.9,111.4,113.3,-10.9,6.9,-16.2,·,·,·
CNC(=S)N/N=C/c1c(C)nn(-c2ccccc2)c1Cl,1,86.4,107.9,16.6,3.2,-8.5,·,·,·
CCn1c(SCC(=O)N/N=C/C=C\c2ccccc2[N+](=O)[O-])nnc1-c1ccccc1,1.1,142.3*,92.1,-38.2,-6.0,8.8,150.5*,116.8,109.5
COC(=O)c1ccc(NC(=O)Nc2ccc3c(c2)nc(C)n3C)cc1,1,80.4,117.3,25.2,0.6,-20.9,·,·,·
